According to article PMC3582033 (Cell, 2011):

What was measured:
[1] = tested on: Gsc, Mixl1, Smad7, Skil, SerpinE1, Lefty1 expression in mESCs; assay: qRT-PCR of activin/nodal target genes in mESCs / embryoid bodies; format: cell-based, mouse
Procedure, shortened: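 E14Tg2a.IV mESCs were kept feeder-free with LIF; Trim33-null lines were kept on MEFs. Variants were Trim33 knockdown by lentiviral shRNA, Smad2/3-depleted, Smad4-null, or reconstituted with TRIM33 constructs. Embryoid bodies formed for 2.5 days, then received activin A (50 ng/ml) or SB431542 (10 μM) for 2 h. Total RNA went to qRT-PCR. Mean ± S.D. of quadruplicates, three independent experiments.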

TRIM33 PHD-Bromo = biological target: T1, TRIM33 PHD-Bromo (Homo sapiens, UniProt Q9UPN9); assay: ITC binding of H3; conditions: versus H3(1-28) (KD=0.46 μM)
T1 sequence (Q9UPN9 882-1087 limits assumed): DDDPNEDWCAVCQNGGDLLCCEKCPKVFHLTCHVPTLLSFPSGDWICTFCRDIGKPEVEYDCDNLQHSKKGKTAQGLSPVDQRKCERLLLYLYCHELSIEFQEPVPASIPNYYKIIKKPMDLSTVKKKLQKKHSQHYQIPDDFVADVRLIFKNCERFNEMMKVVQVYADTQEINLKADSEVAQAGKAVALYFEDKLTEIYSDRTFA

HaCaT keratinocytes [2] = assay: TGF-β gene responses in HaCaT; format: cell-based, human; conditions: qRT-PCR
[3] = tested on: MDA-MB-231 breast carcinoma cells; assay: TGF-β gene responses in MDA-MB-231; format: cell-based, human; conditions: qRT-PCR, MDA-MB-231, TRIM33 depletion
HaCaT cells = assay: Luciferase reporter, SERPINE1; format: cell-based, human; conditions: SERPINE1 (PAI1) element
MDA-MB-231 cells = assay: Luciferase reporter, repeats of Smad binding element; format: cell-based, human; conditions: SBE repeats
HaCaT keratinocytes [4] = conditions: and our unpublished work, ref Gomis et al., 2006; cited from earlier work
[5] = tested on: MDA-MB-231 breast carcinoma cells; conditions: and our unpublished work, ref Gomis et al., 2006; cited from earlier work
[6] = tested on: TRIM33-Smad2/3 complex in mESCs; assay: Smad2/3 co-immunoprecipitation, TRIM33-Smad2/3 complex formation; format: cell-based, mouse
[7] = tested on: Smad4-Smad2/3 complex in mESCs; assay: Smad2/3 co-immunoprecipitation, Smad4-Smad2/3 complex formation; format: cell-based, mouse
[8] = tested on: activin responsive genes in EBs; assay: Genome-wide transcriptomic analysis; format: cell-based, mouse; conditions: >3 fold change
[9] = tested on: TRIM33 at Gsc and Mixl1 promoters; assay: ChIP of TRIM33 at Gsc / Mixl1 promoters; format: cell-based, mouse
Procedure, shortened: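 EBs (day 2.5) came from wild-type, Trim33-depleted, Smad2/3-depleted or Smad4-null mESCs. They were given activin A (50 ng/ml) or SB431542 (10 μM) for 2 h. Formaldehyde crosslinking (1%, 37 °C, 10 min) was quenched with glycine. Anti-TRIM33 ChIP used a kit, with absolute qPCR of Gsc/Mixl1 promoter regions reported as % input. Mean ± S.D. of quadruplicates, at least three experiments.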

[10] = tested on: Smad4 at Gsc and Mixl1 promoters; assay: ChIP of Smad4 at Gsc / Mixl1 promoters; format: cell-based, mouse; conditions: EBs day 2.5, activin 2 h
Procedure, shortened: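 Wild-type, shRNA Trim33-depleted or TRIM33-reconstituted mESCs formed EBs for 2.5 days, then 2 h with activin A (50 ng/ml) or SB431542 (10 μM). Cells were crosslinked in 1% formaldehyde at 37 °C for 10 min and quenched in 0.125 M glycine. Anti-Smad4 ChIP was read by absolute qPCR of Gsc (−0.4 kb) and Mixl1 (−0.5/−0.2 kb) as % input. Mean ± S.D. of quadruplicates, three experiments.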

[11] = tested on: histone H3 modified residues at Gsc and Mixl1 promoters; assay: ChIP of histone H3 marks at Gsc and Mixl1 promoters; format: cell-based, mouse; conditions: activin
Procedure, shortened: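 Histone-mark ChIP used day-2.5 mESC embryoid bodies treated with activin A (50 ng/ml) or SB431542 (10 μM). Cells were fixed with 1% formaldehyde (37 °C, 10 min) and quenched with glycine. Antibodies recognised modified H3 residues; protein A/G beads alone served as negative controls. Mono-nucleosome templates came from micrococcal nuclease digestion. Absolute qRT-PCR, percent of input. Mean ± S.D. of quadruplicates, ≥3 experiments.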

[12] = tested on: HP1γ at Gsc and Mixl1 promoters; assay: ChIP of HP1γ at Gsc and Mixl1 promoters; format: cell-based, mouse; conditions: wild type and Trim33-null EBs day 2.5, activin 2 h
Procedure, shortened: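 Mouse E14Tg2a.IV ESCs (feeder-free, LIF) and Trim33-null ESCs (C57Bl/6J, on MEFs) formed EBs for 2.5 days, then got activin or SB for 2 h. HP1γ or no-antibody ChIP used a kit. Absolute qPCR covered Gsc −2.3 kb and Mixl1 −0.2/−0.5 kb, as % input. Mean ± S.D. of quadruplicates.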

[13] = tested on: RNA Pol II at Gsc and Mixl1 promoters; assay: ChIP of RNA Pol II at Gsc and Mixl1 promoters; format: cell-based, mouse; conditions: Gsc -0.1 kb, Mixl1 -0.2 kb, EBs day 2.5, activin 2 h
Procedure, shortened: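 Mouse ESC embryoid bodies at day 2.5 (wild type or Trim33-null) received activin or SB431542 for 2 h. ChIP used anti-RNA Pol II. qRT-PCR read Gsc −0.1 kb and Mixl1 −0.2 kb as percent of input. Mean ± S.D. of quadruplicates, two independent experiments.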

## NC(=O)c1ccc(-c2nc(-c3ccc4c(c3)OCO4)c(-c3ccccn3)[nH]2)cc1 [SB431542, reference compound]
[1]; mESC EBs, SB431542 10 μM
  sensitivity of endogenous nodal-like factor responses to SB431542: SB431542-sensitive

## H3(1-28) acetylation of K18: H3(1-28) with acetylation of K18
TRIM33 PHD-Bromo
  enhancement of binding relative to H3(1-28): 2.3 fold

## TGF-β
HaCaT keratinocytes [2]
  TGF-β response of SMAD7, SKIL and SERPINE1 on TRIM33 depletion: did not significantly alter the TGF-β response
[3]
  TGF-β response of SMAD7, SKIL and SERPINE1 on TRIM33 depletion: did not significantly alter the TGF-β response
HaCaT cells
  reporter response on TRIM33 depletion: increased the activity of these constructs
MDA-MB-231 cells
  reporter response on TRIM33 depletion: increased the activity of these constructs
HaCaT keratinocytes [4]
  most TGF-β responses on RNAi depletion of Smad2/3 and Smad4 or TRIM33: inhibited by RNAi-mediated depletion of Smad2/3 and Smad4, but not by depletion of TRIM33
[5]
  most TGF-β responses on RNAi depletion of Smad2/3 and Smad4 or TRIM33: inhibited by RNAi-mediated depletion of Smad2/3 and Smad4, but not by depletion of TRIM33

## activin: recombinant activin A (R&D Systems), ligand sharing receptors with nodal
[6]; Smad4-null mESCs
  formation of TRIM33-Smad2/3 complex, Smad4 requirement: did not require Smad4
[6]; mESCs, activin A 50 ng/ml
  t1/2 of TRIM33-Smad2/3 complex formation: ~30 min
[7]; TRIM33 shRNA or knock-out mESCs
  formation of Smad4-Smad2/3 complex on TRIM33 depletion: did not inhibit the formation of the Smad4-Smad2/3 complex
[7]; mESCs, activin A 50 ng/ml
  t1/2 of Smad4-Smad2/3 complex formation: ~30 min
[1]; Cripto/cryptic-depleted cells
  responsiveness to activin: remained responsive to activin
[1]; RNAi-mediated depletion of TRIM33, EB 2.5 days, activin 2 h
  induction of Gsc, Mixl1, Smad7: strongly blunted the induction of Gsc and Mixl1 but not that of Smad7
[1]; Smad4-null or Smad2/3-depleted mESCs, EB 2.5 days, 2 h
  Gsc, Mixl1 and Smad7 responses to added activin: lacked Gsc, Mixl1 and Smad7 responses
[1]; TRIM33-depleted cells reconstituted with shRNA-insensitive TRIM33 vector
  Gsc and Mixl1 responses: restored the Gsc and Mixl1 responses
[1]; Trim33-null ESC lines, activin
  expression of Smad7, Skil and SerpinE1: stimulated the expression of the common Smad2/3 target genes
[1]; Trim33-null mESCs, Smad4-null mESCs depleted of TRIM33
  Lefty1 induction by activin: blunted
[1]; two independent Trim33-null ESC lines, activin
  expression of Gsc and Mixl1: failed to stimulate the expression of Gsc and Mixl1
[8]; p<0.05
  total activin gene responses: 407 responses
[8]; p<0.05, of 407 responses
  activin gene responses requiring both Smad4 and TRIM33: 333 responses
[9]; EBs day 2.5, activin 2 h
  TRIM33 ChIP binding, Mixl1: Activin-dependent binding of TRIM33 occurred near the Mixl1 ARE
[9]; depletion of Smad2/3
  activin-dependent TRIM33 binding on Smad2/3 depletion, Mixl1: inhibited the activin-dependent binding of TRIM33
[9]; wild-type versus Smad4-null ESCs
  activin-induced TRIM33 binding, effect of Smad4: enhanced the activin-induced binding of TRIM33 to its sites
[10]
  Smad4 ChIP binding, Gsc: Activin-dependent binding of Smad4 occurred only at the ARE
[11]; TRIM33 binding regions and throughout Gsc and Mixl1 promoters
  level of H3K18ac: rapid, marked increase in the level of H3K18ac
[11]
  levels of H3K14ac and H3K23ac: increased by activin
[11]; throughout these regions of Gsc and Mixl1 promoters
  level of H3K9me3: did not affect the level of H3K9me3
[12]
  HP1γ binding to TRIM33 target regions: inhibited by activin addition in a TRIM33-dependent manner
[13]
  level of Pol II binding to initiator region: increase in the level of Pol II binding
